Screens (PubChem)
An excerpt weighted towards active compounds, which were near 2% of everything screened.
PPC-1+TRAIL kill – compounds killing PPC-1 cancer cells with TRAIL present, primary screen, TRAIL potentiator project, ATPLite luminescence, uHTS; actives 0.41% (n = 220,000); cell killing (% activity), % at 4 µM or 5 µM; PPC-1 cells + TRAIL, ATPLite viability luminescence;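 active = cell killing above 50% in the first pass at 4 µM, then a duplicate retest at 5 µM averaging 50% or more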;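 note: plate controls were cells with TRAIL plus DMSO for no effect and medium-only wells lacking cells for full effect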
HSP90 refold inh – HSP90 inhibitors, primary screen, cell lysate, luminescence; Heat shock protein HSP 90 (rabbit reticulocyte lysate; luciferase refolding); Rabbit reticulocyte lysate, luciferase refolding luminescence, 3 h; inhibition, % at 5.6 µM; actives 0.91% (n = 290,000);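 active = inhibition above the screen-wide mean plus 3 SD, computed separately per campaign, cut at about 16% in these data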;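 note: 0% = DMSO wells and 100% = 60 µM geldanamycin wells; inhibitors lower the luminescence because luciferase stays unfolded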
TRAIL sens C8 – viability loss with TRAIL in NB7+C8 cells, primary screen, TRAIL sensitizer project, cell-based, ATPlite luminescence. actives 1% (n = 360,000). AID 624354, 2012. inhibition (viability loss, TRAIL sensitization), % at 10 µM;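 active = compounds causing at least 50% loss of cell viability in the single-dose screen, relative to plate controls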
FLuc act counter – FLuc activators, initial screening, artefact control for FLuc-dependent activation tests, biochemical, ATPlite luminescence; activation factor at 10 µM; ATPlite luciferase biochemical, 10 min; 0 = ATP-free wells, 1 = DMSO control; 200,000 tested, under 10 active; Luciferin 4-monooxygenase (Photinus pyralis), P08659;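 active = luciferase activation factor, scaled between plate controls, of at least 2 with compound at 10 µM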
Target sequence (P08659 whole entry, looked up): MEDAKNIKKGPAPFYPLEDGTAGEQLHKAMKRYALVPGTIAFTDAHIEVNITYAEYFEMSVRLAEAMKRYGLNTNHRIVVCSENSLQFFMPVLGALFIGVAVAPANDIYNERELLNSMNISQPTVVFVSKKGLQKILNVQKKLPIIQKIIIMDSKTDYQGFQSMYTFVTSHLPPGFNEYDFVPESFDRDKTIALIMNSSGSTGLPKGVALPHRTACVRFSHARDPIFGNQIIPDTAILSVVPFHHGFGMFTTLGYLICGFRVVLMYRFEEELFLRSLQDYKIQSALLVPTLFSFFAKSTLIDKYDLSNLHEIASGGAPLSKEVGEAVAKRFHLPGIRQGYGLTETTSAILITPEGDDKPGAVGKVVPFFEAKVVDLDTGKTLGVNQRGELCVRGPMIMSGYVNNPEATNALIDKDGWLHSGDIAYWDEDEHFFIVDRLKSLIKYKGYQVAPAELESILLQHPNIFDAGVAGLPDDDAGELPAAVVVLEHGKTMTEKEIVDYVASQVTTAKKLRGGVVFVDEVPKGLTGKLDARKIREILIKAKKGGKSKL
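System: cell-free luciferase reagent; medium: PBS as buffer for the ATP substrate; doses: test compounds dosed from 2 mM stocks in 100% DMSO; incubation: 10 min, room temperature; measured by: luminescence from luciferase reaction; read-out: luciferase activation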
FLuc inh counter – firefly luciferase enzyme inhibitors, primary screen, artefact control for luciferase-based inhibitor screens, biochemical, luminescence, ATPLite. 10 min. actives 1.5% (n = 200,000). Luciferin 4-monooxygenase (Photinus pyralis), P08659. inhibition, % at 10 µM. AID 1006, 2008;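 active = inhibition above about 50% when tested at 10 µM, limit read from the data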
* marks the source's active call; other numbers are inactive results; x = no result shown; ! = not confirmed by another sample.

SMILES | PPC-1+TRAIL kill | HSP90 refold inh | TRAIL sens C8 | FLuc act counter | FLuc inh counter
CN(C)c1ccc(C(C(=O)NC2CCCCC2)N(Cc2ccco2)C(=O)c2snc(C(N)=O)c2N)cc1 (stereo not drawn) | x | 0 | 20 | x | x
Oc1ccc(-c2csc(Nc3ncccn3)n2)cc1 | 38 | 4 | 29 | 0.4 | 56*
Cc1csc(N=Nc2ccc(N(C)C)cc2)[n+]1[O-] | x | x | 81* | x | x
Cc1ccc(CNc2nc3ccccc3n2C)cc1 | x | 15 | 58* | x | x
CC(C)C(=O)NCc1cc(-c2ccccc2)no1 | 6 | -1 | -3 | 1.1 | -8
Cc1ccc2nc(/C(C#N)=C\c3ccc(N4CCOCC4)o3)[nH]c2c1 | 15 | 3 | 32 | 0.4 | 62*
CCOC(=O)C(C)Sc1nnc(NC(=O)c2ccc3c(c2)OCO3)s1 (stereo not drawn) | 12 | 4 | 16 | 0.9 | 12
O=C(CCl)N1c2ccccc2SCC1c1ccccc1 (stereo not drawn) | x | -3 | 83* | x | x
O=C(NCc1cc(Cl)cc(Cl)c1)c1ccc2nc([C@@H]3O[C@H](CO)[C@@H](O)[C@H]3O)[nH]c2c1 | x | x | -17 | x | x
Cc1cccc(/C=N/NC(=O)c2ccc(Br)cc2)c1 | 10 | 6 | 24 | 0.5 | 54*
Cc1ccccc1-n1c(C)cc(/C=N/NC(=O)c2ccncc2)c1C | 4 | 1 | 5 | 0.4 | 55*
O=c1[nH]c(Nc2ccc3c(c2)OCCO3)nnc1Cc1ccccc1 | 6 | -1 | 9 | 1 | 4
N/C(=N\OC(=O)c1ccc(Cl)cc1Cl)c1ccc(Cl)cc1 | 18 | 9 | 87* | 0.5 | 54*
CCOC(=O)c1sc(=NC(=O)c2cccc(OC)c2)n(C)c1C | 24 | 3 | 3 | 0.9 | 14
CC1CCC(C(C)C)C(OC(=O)Cn2c(-c3ccccc3)[n+](C)c3ccccc32)C1 (stereo not drawn) | 24 | 5 | 58*! | 1.1 | -6
CCOC(=O)CSc1nc2cc(C)ccc2cc1C#N | 14 | -1 | 53* | 1.1 | -6
CCOC(=O)c1cc(OC(C)=O)c2ccc(OC)c(OC)c2c1 | x | x | -8 | x | x
O=C(N/N=C/c1c[nH]c2ccccc12)c1ccc2c(c1)OCCO2 | 44 | -2 | 76* | x | x
C/C=C/c1cnc2c(c1)C(=O)N([C@H](C)CO)C[C@H](C)[C@@H](CN(C)C(=O)CN1CCOCC1)O2 | x | x | -10 | x | x
CC(C)n1cnc2cc(NCc3nc4ccccc4n3C)ccc21 | 35 | 16* | 32 | 0.5 | 54*
CCC(c1nnnn1-c1ccc2c(c1)OCCO2)N1CCN(c2ncccc2C(F)(F)F)CC1 (stereo not drawn) | x | x | 15 | x | x
CCOc1ccc(NCC(=O)N/N=C/C=C/c2ccccc2)cc1 | 36 | 1 | 12 | 0.4 | 56*
O=C(NNC(=O)c1cc(OCC(F)(F)F)ccc1OCC(F)(F)F)c1ccc(Cl)c(Cl)c1 | 5 | -3 | 66* | 1.1 | -10
O=C(/C(C=Nc1ccc(Br)cc1)=C(/O)c1ccco1)C(F)(F)F | 60* | 1 | 43 | 0.3 | 66*
Nc1ccc(-c2cnc3ccccc3n2)cc1 | x | x | -6 | x | x
SMILES | PPC-1+TRAIL kill | HSP90 refold inh | TRAIL sens C8 | FLuc act counter | FLuc inh counter
CCn1c(C)cc(C(=O)COC(=O)c2ccccc2[N+](=O)[O-])c1C | x | x | 93* | x | x
C[C@H](CO)N1C[C@H](C)[C@@H](CN(C)S(=O)(=O)c2ccccc2)OCCCC[C@H](C)Oc2ccc(NC(=O)CCC(F)(F)F)cc2C1=O | x | x | -8 | x | x
O=C(O/N=C1\CCCc2ccccc21)c1ccc(F)cc1 | 9 | 3 | -2 | 0.1 | 87*
COc1ccc(OC)c(/C=C/c2ccc3cccc(O)c3n2)c1 | x | 7 | 8 | x | x
Cc1ccc2nc(NC(=O)c3ccc4ncsc4c3)sc2c1 | 32 | 6 | 39 | 0.6 | 41
CCN(CC)CCNc1c(C)cc(CO)c(Cl)c1C | x | x | 5 | x | x
CCC(=O)N1CCc2cc(S(=O)(=O)NC(C(=O)NC3CCCc4ccccc43)C(C)C)ccc21 (stereo not drawn) | 62* | 5 | 8 | 1 | 0
Cc1cc(N)n(-c2cc(C)c3ccccc3n2)n1 | 48 | 4 | 60* | 0.2 | 84*
Cc1cc(NC(=O)c2ccc(Cl)cc2)no1 | 20 | -1 | 41 | 0.4 | 59*
COc1cc(SC)ccc1C(=O)Nc1ccc(OCC(=O)N2CCOCC2)cc1 | x | 15 | 86* | x | x
O=C(Nc1ccc2c(c1)OCCO2)C1c2ccccc2OCC(=O)N1Cc1cccnc1 (stereo not drawn) | x | x | -2 | x | x
CCCCC1C(=O)N(c2ccccc2)N(c2ccc(O)cc2)C1=O (stereo not drawn) | x | x | 57* | x | x
OC[C@H]1O[C@@H](n2cnc3c(NC4CCCC4)ncnc32)[C@H](O)[C@@H]1O | 3 | 4 | -2 | 1.1 | -9
O=C(OCn1nnc2ccccc2c1=O)c1cccc(S(=O)(=O)N2CCOCC2)c1 | x | x | -11 | x | x
CC(=O)n1c2ccccc2c2ccccc21 | 11 | -6 | -12 | 1.1 | -7
Cc1cc(NC(=O)COC(=O)[C@@H]2CCCN2C(=O)c2cccs2)no1 | x | x | -11 | x | x
O=C(CCl)Nc1c(C(=O)Nc2ccc3c(c2)OCCO3)oc2ccccc12 | x | 4 | 61* | x | x
Cc1ccccc1OCC(=O)NCC(=O)OCc1ccc(Br)cc1 | x | -2 | 1 | x | x
O=C(/C=C/c1ccccc1Cl)Nc1cccc(S(=O)(=O)NC2=NCCCCC2)c1 | 36 | -1 | 41 | 0.3 | 71*
C[C@H](CO)N1C[C@H](C)[C@@H](CN(C)C(=O)CN2CCOCC2)Oc2ncc(-c3cncnc3)cc2C1=O | x | x | 10 | x | x
COc1ccc(-c2cc3ccc(OCC(=O)NCC4CCC(C(=O)O)CC4)cc3oc2=O)cc1 (stereo not drawn) | x | -1 | 59* | x | x
COC(=O)C1(C)COP(=O)(Nc2ccc(OC)cc2)OC1 (stereo not drawn) | x | x | 9 | x | x
Cc1c(C(=O)NC2=NCCS2)oc2ccccc12 | 22 | 13 | 25 | 0.5 | 51*
